Reference: ChEMBL document CHEMBL1138768, “A locally active antiinflammatory macrolide (MLD987) for inhalation therapy of asthma” (J Med Chem, 2004)

Columns and labels:
Rattus norvegicus [1] = assay: Intravenous dose that inhibits by 50% the allergen OA-induced eosinophil influx in to the airway lumen of actively sensitized rats after -1h, +24h treatment schedule; type: functional
In short: (§1)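 Actively sensitized Brown-Norway rats challenged with ovalbumin (OA). Compound given intratracheally, orally or i.v. either 1 h or 6 h before challenge, with a second dose 24 h after challenge. Eosinophils counted in bronchoalveolar lavage fluid; ED50 is the dose inhibiting OA-induced eosinophil influx by 50%; n = 5–20 rats.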

Rattus norvegicus [2] = assay: Oral dose that inhibits by 50% the allergen OA-induced eosinophil influx in to the airway lumen of actively sensitized rats after -6h, +24h treatment schedule; type: functional; in short: as §1
Rattus norvegicus [3] = species on record: Rattus norvegicus; assay: Intratracheal dose that inhibits by 50% the allergen OA-induced eosinophil influx in to the airway lumen of actively sensitized rats after -1h, +24h treatment schedule; type: functional; conditions: Trachea, inhaled or nasal; in short: as §1
[4] = Inhibitory activity against IFN-gamma production (Anti-CD3 monoclonal antibody stimulated and cultured CD4 positive cells purified from human peripheral blood mononuclear cell); type: functional, cell-based
[5] = Inhibitory activity against calcineurin phosphatase; parameters: species or system Homo sapiens
[6] = Inhibitory activity against PPD-induced proliferation of human peripheral blood mononuclear cell (HPBMNC); type: functional
In short: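 Human peripheral blood mononuclear cells isolated from blood, stimulated with PPD (M. tuberculosis purified protein derivative). Proliferation read after 5 days in medium with 20% fetal calf serum. Mean IC50 ± SEM (n = 3–6) or the mean of two experiments.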

[7] = Inhibitory activity against IL-2 receptor in human T-cell jurkat cell line stimulated by phytohemagglutininin and phorbol myristate acetate; type: cell-based
In short: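 Jurkat human T-cell line carrying an IL-2 reporter gene, stimulated with phytohemagglutinin plus phorbol myristate acetate. Values are mean IC50 ± SEM (n = 3–6) or the mean of two experiments.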

Rattus norvegicus [8] = species on record: Rattus norvegicus; assay: Intratracheal dose that inhibits by 50% the allergen OA-induced eosinophil influx in to the airway lumen of actively sensitized rats after -6h, +24h treatment schedule; type: functional; conditions: Trachea, inhaled or nasal; in short: as §1
Rattus norvegicus [9] = assay: Intravenous dose that inhibits by 50% the allergen OA-induced eosinophil influx in to the airway lumen of actively sensitized rats after -6h, +24h treatment schedule; type: functional; in short: as §1
Rattus norvegicus [10] = assay: Oral dose that inhibits by 50% the allergen OA-induced eosinophil influx in to the airway lumen of actively sensitized rats after -1h, +24h treatment schedule; type: functional; in short: as §1
[11] = Inhibitory activity against IL-5 production (Anti-CD3 monoclonal antibody stimulated and cultured CD4 positive cells purified from human peripheral blood mononuclear cell); type: functional, cell-based
PBMC = assay: Inhibitory activity against murine mixed lymphocyte reaction; conditions: Mus musculus

IC50 [4]	Ki [5]	IC50 [7]	IC50 [11]	SMILES	ED50 (Rattus norvegicus [1])	ED50 (Rattus norvegicus [2])	ED50 (Rattus norvegicus [3])	IC50 [6]	ED50 (Rattus norvegicus [8])	ED50 (Rattus norvegicus [9])	ED50 (Rattus norvegicus [10])	IC50 (PBMC)
0.06 nM	35 nM	0.19 nM	0.06 nM	C=CC[C@@H]1/C=C(\C)C[C@H](C)C[C@H](OC)[C@H]2O[C@@](O)(C(=O)C(=O)N3CCCC[C@H]3C(=O)O[C@H](/C(C)=C/[C@@H]3CC[C@@H](O)[C@H](OC)C3)[C@H](C)[C@@H](O)CC1=O)[C@H](C)C[C@@H]2OC [TACROLIMUS ANHYDROUS]	0.3 mg/kg	3 mg/kg	0.3 mg/kg	0.18 nM	0.3 mg/kg	0.3 mg/kg	10 mg/kg	0.29 nM
0.32 nM	–	–	0.12 nM	CCCC1O[C@@H]2C[C@H]3[C@@H]4CCC5=CC(=O)C=C[C@]5(C)[C@H]4[C@@H](O)C[C@]3(C)[C@]2(C(=O)CO)O1 (stereo not given in full) [BUDESONIDE]	–	–	0.5 mg/kg	–	–	–	–	–
